Reference: ChEMBL document CHEMBL2029236, “Tubulin binding, protein-bound conformation in solution, and antimitotic cellular profiling of noscapine and its derivatives” (J Med Chem, 2012)
Blank lines part the entries; values can stand above or below the compound they belong to. Activity calls are given as the source filed them. The calls are words filed in the database; no cut-off is given here.

What was measured:
Bos taurus [1] = organism: Bos taurus; assay: Binding affinity to calf brain tubulin assessed as increase in fluorescence at 10 uM by fluorometry relative to control
In short: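 Fluorescence emission spectra of 10 μM ligand with and without 10 μM tubulin in 10 mM sodium phosphate, 0.1 mM GTP, pH 7.0, 25 °C. Emission intensity (425 nm maximum) and anisotropy were compared between bound and unbound ligand.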

SNU-398 [2] = assay: Antiproliferative activity against human SNU398 cells; assay type: functional, cell-based
In short: (§1)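 Cell viability assay in hepatocellular carcinoma cell lines; IC50 values derived from concentration–response data and reported in nM.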

[3] = Antiproliferative activity against human PLC/PRF/5 cells; assay type: functional, cell-based; in short: as §1
SNU-398 [4] = assay: Cell cycle arrest in human SNU398 cells assessed as accumulation at G1 phase at 2 uM after 24 hrs by FACS analysis (reference value: 55.8%); assay type: functional
SNU-398 [5] = assay: Cell cycle arrest in human SNU398 cells assessed as accumulation at G2 phase at 2 uM after 24 hrs by FACS analysis (reference value: 38.2%); assay type: functional
SNU-398 [6] = assay: Cell cycle arrest in human SNU398 cells assessed as accumulation at sub-G1 phase at 2 uM after 24 hrs by FACS analysis (reference value: 1.2%); assay type: functional
[7] = Cell cycle arrest in human PLC/PRF/5 cells assessed as accumulation at G1 phase at 2 uM after 24 hrs by FACS analysis (reference value: 66.8%); assay type: functional, cell-based
[8] = Cell cycle arrest in human PLC/PRF/5 cells assessed as accumulation at G2 phase at 2 uM after 24 hrs by FACS analysis (reference value: 26.1%); assay type: functional, cell-based
[9] = Cell cycle arrest in human PLC/PRF/5 cells assessed as accumulation at sub-G1 phase at 2 uM after 24 hrs by FACS analysis (reference value: 1.4%); assay type: functional, cell-based
Bos taurus [10] = organism: Bos taurus; assay: Inhibition of calf brain tubulin assembly at 1 mM
In short: (§2)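 Read-out: amount of pelleted polymerized tubulin across a compound concentration range. EC50 taken at 50% reduction of the pellet. Average of three experiments.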

[11] = Inhibition of calf brain tubulin assembly; parameters: species or system Bos taurus; in short: as §2
Bos taurus [12] = organism: Bos taurus; assay: Binding affinity to calf brain tubulin assessed as binding constant by fluorometry; assay type: tissue-based
In short: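 Fluorescence titration in 10 mM sodium phosphate, 0.1 mM GTP, pH 7.0, 25 °C. Ligand at 5 μM was titrated with tubulin up to 100 μM. Bound and free ligand were quantified from the change in ligand fluorescence. Binding constant fitted assuming a single site, 1:1 stoichiometry and 0.87 sites per dimer. Average of five experiments.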

Bos taurus [13] = organism: Bos taurus; assay: Inhibition of calf brain tubulin assembly at 10 uM by fluorometry in presence of podophyllotoxin
Bos taurus [14] = organism: Bos taurus; assay: Inhibition of calf brain tubulin assembly at 10 uM by fluorometry in presence of vinblastine
Bos taurus [15] = organism: Bos taurus; assay: Inhibition of calf brain tubulin assembly at 10 uM by fluorometry in presence of isohomohalichondrin
Bos taurus [16] = organism: Bos taurus; assay: Inhibition of calf brain tubulin assembly at 10 uM by fluorometry in presence of pironetin
Bos taurus [17] = organism: Bos taurus; assay: Inhibition of calf brain tubulin assembly at 10 uM by fluorometry in presence of gossipol
Bos taurus [18] = organism: Bos taurus; assay: Inhibition of calf brain tubulin assembly at 10 uM by fluorometry in presence of noscapine
Bos taurus [19] = organism: Bos taurus; assay: Inhibition of calf brain tubulin assembly at 10 uM by fluorometry in presence of nocodazole
Bos taurus [20] = organism: Bos taurus; assay: Binding affinity to calf brain tubulin alpha/beta heterodimer assessed as increase in proton signal at […] by STD NMR analysis
In short: (§3)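 STD NMR with freshly prepared tubulin α/β heterodimer. Ligand:protein molar ratio 30:1 ([…], […]). Read-out: enhancement of ligand proton signals in STD spectra versus an off-resonance reference spectrum acquired without protein irradiation.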

Bos taurus [21] = organism: Bos taurus; assay: Binding affinity to calf brain tubulin alpha/beta heterodimer assessed as increase in proton signal at […] by STD NMR analysis in the presence of noscapine; in short: as §3
SMMC-7721 = assay: Antiproliferative activity against human SMMC7721 after 72 hrs by CellTiter Glo assay; assay type: functional, cell-based; settings: SMMC-7721, 72 h; in short: as §1
[22] = Antiproliferative activity against human MHCC97H after 72 hrs by CellTiter Glo assay; assay type: functional; in short: as §1
Bel-7402 = assay: Antiproliferative activity against human Bel7402 after 72 hrs by CellTiter Glo assay; assay type: functional, cell-based; settings: Bel-7402, 72 h; in short: as §1
[23] = Antiproliferative activity against human Hep3B after 72 hrs by CellTiter Glo assay; assay type: functional, Hep 3B2; in short: as §1
HepG2 = assay: Antiproliferative activity against human HepG2 after 72 hrs by CellTiter Glo assay; assay type: functional, cell-based; settings: HepG2, 72 h; in short: as §1
Huh-7 = assay: Antiproliferative activity against human HuH7 after 72 hrs by CellTiter Glo assay; assay type: functional, cell-based; settings: Huh-7, 72 h; in short: as §1
[24] = Antiproliferative activity against human JHH2 after 72 hrs by CellTiter Glo assay; assay type: functional; in short: as §1
[25] = Antiproliferative activity against human JHH4 after 72 hrs by CellTiter Glo assay; assay type: functional; in short: as §1
[26] = Antiproliferative activity against human JHH7 after 72 hrs by CellTiter Glo assay; assay type: functional; in short: as §1
[27] = Antiproliferative activity against human PLC/PRF/5 after 72 hrs by CellTiter Glo assay; assay type: functional; settings: PLC-PRF-5, 72 h; in short: as §1
[28] = Antiproliferative activity against human SNU182 after 72 hrs by CellTiter Glo assay; assay type: functional, cell-based; settings: SNU-182, 72 h; in short: as §1
SNU-387 = assay: Antiproliferative activity against human SNU387 after 72 hrs by CellTiter Glo assay; assay type: functional, cell-based; settings: SNU-387, 72 h; in short: as §1
SNU-398 [29] = assay: Antiproliferative activity against human SNU398 after 72 hrs by CellTiter Glo assay; assay type: functional, cell-based; settings: SNU-398, 72 h; in short: as §1
SNU-423 = assay: Antiproliferative activity against human SNU423 after 72 hrs by CellTiter Glo assay; assay type: functional, cell-based; settings: SNU-423, 72 h; in short: as §1
SNU-449 = assay: Antiproliferative activity against human SNU449 after 72 hrs by CellTiter Glo assay; assay type: functional, cell-based; settings: SNU-449, 72 h; in short: as §1
SNU-475 = assay: Antiproliferative activity against human SNU475 after 72 hrs by CellTiter Glo assay; assay type: functional, cell-based; settings: SNU-475, 72 h; in short: as §1
[30] = Metabolic stability in microsomes assessed as compound remaining; assay type: ADME, Microsome
[31] = Metabolic stability in S9 fraction assessed as compound remaining; assay type: ADME, subcellular
Bos taurus [32] = organism: Bos taurus; assay: Binding affinity to calf brain tubulin assessed as increase in fluorescence at 10 uM by fluorometry in presence of Mg2+
Bos taurus [33] = organism: Bos taurus; assay: Binding affinity to calf brain tubulin alpha/beta heterodimer by NOE method; assay type: tissue-based
In short: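 Transferred NOE (TR-NOESY) of ligand with tubulin α/β heterodimer at 500 MHz, 298 K. The sign of the NOE cross-peaks is compared between ligand with tubulin and free ligand. Bound conformation derived with molecular mechanics.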

- Activity (Bos taurus [1]): inactive
- IC50 (SNU-398 [2]): > 2000 nM
Compound: COc1ccc2c(c1O)C(=O)O[C@@H]2[C@H]1c2c(cc3c(c2OC)OCO3)CCN1C
- IC50 [3]: > 2000 nM
- Activity (SNU-398 [4]): 33.5%
- Activity (SNU-398 [5]): 47.8%
- Activity (SNU-398 [6]): 15.2%
- Activity [7]: 62.8%
- Activity [8]: 23.3%
- Activity [9]: 8.7%

Compound: COc1ccc2c(c1N)C(=O)O[C@@H]2[C@H]1c2c(cc3c(c2OC)OCO3)CCN1C
- inhibition (Bos taurus [10]): 50%
- EC50 [11]: 1200 nM
- fold change (FC) (Bos taurus [1]): 11
- Activity (Bos taurus [12]): 1.15 ×10⁵ /M
- inhibition (Bos taurus [13]): Active
- inhibition (Bos taurus [14]): Active
- inhibition (Bos taurus [15]): Active
- inhibition (Bos taurus [16]): Active
- inhibition (Bos taurus [17]): Active
- inhibition (Bos taurus [18]): Active
- inhibition (Bos taurus [19]): inactive
- inhibition (Bos taurus [20]): Active
- inhibition (Bos taurus [21]): Active
- IC50 (SNU-398 [2]): 94.3 nM
- IC50 [3]: 237 nM
- IC50 (SMMC-7721): 109 nM
- IC50 [22]: 351 nM
- IC50 (Bel-7402): 78.4 nM
- IC50 [23]: > 1000 nM
- IC50 (HepG2): > 1000 nM
- IC50 (Huh-7): 218 nM
- IC50 [24]: > 1000 nM
- IC50 [25]: 107 nM
- IC50 [26]: 318 nM
- IC50 [27]: 278 nM
- IC50 [28]: 508 nM
- IC50 (SNU-387): 59.5 nM
- IC50 (SNU-398 [29]): 324 nM
- IC50 (SNU-423): 226 nM
- IC50 (SNU-449): 283 nM
- IC50 (SNU-475): 584 nM
- Activity (SNU-398 [4]): 22.9%
- Activity (SNU-398 [5]): 59.8%
- Activity (SNU-398 [6]): 13.8%
- Activity [7]: 18%
- Activity [8]: 67%
- Activity [9]: 8.4%
- Stability [30]: < 5%
- Stability [31]: < 5%
- Activity (Bos taurus [32]): Active
- Activity (Bos taurus [33]): Active

Compound: COC(=O)Nc1nc2cc(C(=O)c3cccs3)ccc2[nH]1
- Activity (Bos taurus [12]): 4 ×10⁵ /M
- inhibition (Bos taurus [13]): Active
- inhibition (Bos taurus [14]): Active
- inhibition (Bos taurus [15]): Active
- inhibition (Bos taurus [16]): Active
- inhibition (Bos taurus [17]): Active
- inhibition (Bos taurus [18]): Active
- inhibition (Bos taurus [19]): inactive
